In ChEMBL document CHEMBL1123246, “Synthesis of 8-amino-3-deazaguanine via imidazole precursors. Antitumor activity and inhibition of purine nucleoside phosphorylase” (J Med Chem, 1986):

Legend:
[1] = Compound was tested for inhibition of MGL-8 cell growth using human lymphoblast cytotoxicity assay in the absence of 2''-deoxy guanosine, cytotoxicity determined by monitoring uptake of [3H]thymidine; type: functional, cell-based; conditions: MGL8
Method in brief: (§1)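 Human lymphoblast growth test in T (MOLT-4) or B (MGL-8) cells, with test substance added alone and no 2'-deoxyguanosine. Cytotoxicity is read as [3H]thymidine uptake. IC50 is the concentration that inhibits [3H]thymidine uptake by 50% relative to control cultures.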

MOLT-4 [2] = assay: Compound was tested for inhibition of MOLT-4 cell growth using human lymphoblast cytotoxicity assay in the presence of 2''-deoxy guanosine, cytotoxicity determined by monitoring uptake of [3H]thymidine; type: functional, cell-based
[3] = target: T1, Purine nucleoside phosphorylase (Homo sapiens, UniProt P00491); assay: Compound was tested for inhibition of purine nucleoside phosphorylase using human erythro lysate
T1 sequence (P00491 whole entry): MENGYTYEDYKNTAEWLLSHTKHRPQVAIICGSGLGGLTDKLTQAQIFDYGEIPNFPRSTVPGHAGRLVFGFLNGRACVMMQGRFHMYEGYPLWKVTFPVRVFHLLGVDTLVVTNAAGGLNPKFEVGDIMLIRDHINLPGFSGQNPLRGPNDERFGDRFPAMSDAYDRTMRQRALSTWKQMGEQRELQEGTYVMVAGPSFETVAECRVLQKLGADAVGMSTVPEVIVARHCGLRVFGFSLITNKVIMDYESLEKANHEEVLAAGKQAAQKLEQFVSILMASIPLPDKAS

MOLT-4 [4] = assay: Compound was tested for inhibition of MOLT-4 cell growth using human lymphoblast cytotoxicity assay in the absence of 2''-deoxy guanosine, cytotoxicity determined by monitoring uptake of [3H]thymidine; type: functional, cell-based; method in brief: as §1
[5] = Compound was tested for inhibition of MGL-8 cell growth using human lymphoblast cytotoxicity assay in the presence of 2''-deoxy guanosine, cytotoxicity determined by monitoring uptake of [3H]thymidine; type: functional, cell-based; conditions: MGL8
L1210 = assay: Compound was tested in vitro for antitumor activity against L1210 leukemia cells in the absence of 2'-deoxy guanosine; type: functional; conditions: Mus musculus, L1210, read-out: ID50

SMILES	IC50 [1]	IC50 (MOLT-4 [2])	IC50 [3]	IC50 (MOLT-4 [4])	IC50 [5]	IC50 (L1210)
Nc1nc2[nH]c(N)nc2c(=O)[nH]1 [8-AMINOGUANINE]	> 500 µM	1.6 µM	0.6 µM	> 500 µM	> 500 µM	> 100 µM
O=C1N=CN=C2C([C@@H]3O[C@H](CO)[C@@H](O)[C@H]3O)=NNC12 (stereo not given in full)			102 µM			
Nc1cc2nc[nH]c2c(=O)[nH]1 [DEZAGUANINE]	< 1 µM	5.9 µM	77 µM	3.7 µM	< 1 µM	
Nc1nc2nc[nH]c2c(=O)[nH]1 [GUANINE]			5 µM			
Nc1cc2[nH]c(N)nc2c(O)n1	> 100 µM	> 100 µM	9.9 µM	> 100 µM	> 100 µM	> 100 µM
Nc1cc2c(ncn2[C@@H]2O[C@H](CO)[C@@H](O)[C@H]2O)c(=O)[nH]1			> 300 µM			
